Measured values from ChEMBL document CHEMBL2380291, “Synthesis, 18F-radiolabeling, and in vivo biodistribution studies of N-fluorohydroxybutyl isatin sulfonamides using positron emission tomography” (J Med Chem, 2013).
The source made the active and inactive calls. No cut-off for these calls is given here.

How the values were obtained:
Caspase-7 = molecular target: T1, Caspase-7 (Homo sapiens, UniProt P55210); test: Inhibition of human recombinant caspase-7 assessed as Ac-DEVD-AMC conversion to 7-amino-4-methylcoumarin incubated for 10 mins prior to substrate addition measured after 10 mins by spectrophotometric analysis
T1 sequence (P55210 whole entry): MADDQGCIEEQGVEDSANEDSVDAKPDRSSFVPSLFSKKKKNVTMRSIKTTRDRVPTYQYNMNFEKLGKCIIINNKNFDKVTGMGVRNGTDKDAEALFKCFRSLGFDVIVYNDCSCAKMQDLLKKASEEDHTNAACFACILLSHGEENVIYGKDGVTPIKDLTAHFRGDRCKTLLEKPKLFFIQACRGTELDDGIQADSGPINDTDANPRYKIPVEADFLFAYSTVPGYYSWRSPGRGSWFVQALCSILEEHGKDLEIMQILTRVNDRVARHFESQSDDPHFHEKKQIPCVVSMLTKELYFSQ
Procedure, shortened: (§1)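 Recombinant caspase diluted to 0.5 unit per assay (500 pmol substrate converted in 60 min), preincubated 10 min at 37 °C in reaction buffer with inhibitor in DMSO at single final concentrations spanning 5 pM to 500 μM. Peptide substrate then added (final 10 μM) and reacted 10 min. IC50 obtained by nonlinear regression.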

Caspase-1 (Homo sapiens) = molecular target: T2, Caspase-1 (Homo sapiens) (UniProt P29466); test: Inhibition of human recombinant caspase-1 assessed as Ac-YVAD-AMC conversion to 7-amino-4-methylcoumarin incubated for 10 mins prior to substrate addition measured after 10 mins by spectrophotometric analysis; procedure, shortened: as §1
T2 sequence (whole entry): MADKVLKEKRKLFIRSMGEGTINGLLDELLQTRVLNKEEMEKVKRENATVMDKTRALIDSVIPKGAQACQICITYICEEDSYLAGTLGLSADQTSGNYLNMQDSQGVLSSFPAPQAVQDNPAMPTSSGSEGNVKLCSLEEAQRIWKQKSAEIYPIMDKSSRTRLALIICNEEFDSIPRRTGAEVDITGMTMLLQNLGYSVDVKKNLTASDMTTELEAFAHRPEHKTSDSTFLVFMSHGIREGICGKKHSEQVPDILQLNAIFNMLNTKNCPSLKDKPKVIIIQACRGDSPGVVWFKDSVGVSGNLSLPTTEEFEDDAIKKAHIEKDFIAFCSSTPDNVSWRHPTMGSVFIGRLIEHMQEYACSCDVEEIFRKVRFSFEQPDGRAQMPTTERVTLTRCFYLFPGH

Caspase-3 = molecular target: T3, Caspase-3 (Homo sapiens, UniProt P42574); test: Inhibition of human recombinant caspase-3 assessed as Ac-DEVD-AMC conversion to 7-amino-4-methylcoumarin incubated for 10 mins prior to substrate addition measured after 10 mins by spectrophotometric analysis; procedure, shortened: as §1
T3 sequence (P42574 whole entry): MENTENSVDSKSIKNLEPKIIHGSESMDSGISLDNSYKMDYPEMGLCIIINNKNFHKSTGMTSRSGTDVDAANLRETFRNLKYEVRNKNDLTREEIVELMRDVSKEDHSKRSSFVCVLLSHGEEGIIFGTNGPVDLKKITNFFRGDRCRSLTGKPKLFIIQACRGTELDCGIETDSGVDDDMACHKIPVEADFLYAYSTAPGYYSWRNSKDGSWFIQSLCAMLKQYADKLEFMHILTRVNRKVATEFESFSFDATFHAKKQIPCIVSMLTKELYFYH

Caspase-6 (Homo sapiens) = molecular target: T4, Caspase-6 (Homo sapiens) (UniProt P55212); test: Inhibition of human recombinant caspase-6 assessed as Ac-VEID-AMC conversion to 7-amino-4-methylcoumarin incubated for 10 mins prior to substrate addition measured after 10 mins by spectrophotometric analysis; procedure, shortened: as §1
T4 sequence (whole entry): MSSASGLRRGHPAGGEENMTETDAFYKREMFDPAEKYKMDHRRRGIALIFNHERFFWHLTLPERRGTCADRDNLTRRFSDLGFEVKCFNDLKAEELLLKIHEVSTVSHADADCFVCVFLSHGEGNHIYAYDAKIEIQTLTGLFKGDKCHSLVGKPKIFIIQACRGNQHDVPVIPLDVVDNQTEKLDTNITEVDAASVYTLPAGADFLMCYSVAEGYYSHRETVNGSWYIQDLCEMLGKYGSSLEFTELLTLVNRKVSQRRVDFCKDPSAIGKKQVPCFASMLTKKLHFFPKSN

Kidney = test: Biodistribution in mouse kidney at 9.8 MBq, iv after 6 mins by PET/CT analysis; assay type: ADME, organism-based; details: in vivo, 0.1 h
Procedure, shortened: (§2)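 Wild-type mice given tracer by tail vein injection through a pump-driven saline flush (300 μL/min) while PET list-mode acquisition started. CT-defined 3D volumes of interest over organs transferred to coregistered PET data. Uptake expressed as percentage injected dose: counts per mL in VOI divided by total counts in mouse, times 100% ID/mL.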

Mus musculus [1] = test: Biodistribution in mouse gall bladder at 9.8 MBq, iv after 6 to 96 mins by PET/CT analysis; assay type: ADME, organism-based; details: in vivo; procedure, shortened: as §2
Heart = test: Biodistribution in mouse heart at 9.8 MBq, iv after 36 seconds by PET/CT analysis; assay type: ADME, organism-based; details: in vivo, 0.01 h; procedure, shortened: as §2
Lung = test: Biodistribution in mouse lung at 9.8 MBq, iv after 36 seconds by PET/CT analysis; assay type: ADME, organism-based; details: in vivo, 0.01 h; procedure, shortened: as §2
Liver = test: Biodistribution in mouse liver at 9.8 MBq, iv after 6 mins by PET/CT analysis; assay type: ADME, organism-based; details: in vivo, 0.1 h; procedure, shortened: as §2
Blood = test: Biodistribution in mouse blood at 9.8 MBq, iv up to 30 mins by PET/CT analysis; assay type: ADME, organism-based; details: in vivo, 0.5 h; procedure, shortened: as §2
Intestine = test: Biodistribution in mouse intestine at 9.8 MBq, iv after 6 to 96 mins by PET/CT analysis; assay type: ADME, organism-based; details: in vivo; procedure, shortened: as §2
Mus musculus [2] = test: Biodistribution in mouse urinary bladder at 9.8 MBq, iv after 6 to 96 mins by PET/CT analysis; assay type: ADME, organism-based; details: in vivo; procedure, shortened: as §2

| SMILES | IC50 (Caspase-7) | inhibition (Caspase-1 (Homo sapiens)) | IC50 (Caspase-3) | inhibition (Caspase-6 (Homo sapiens)) | Drug uptake (Kidney) | Drug uptake (Mus musculus [1]) | Drug uptake (Heart) | Drug uptake (Lung) | Drug uptake (Liver) | Drug uptake (Blood) | Drug uptake (Intestine) | Drug uptake (Mus musculus [2]) |
| --- | --- | --- | --- | --- | --- | --- | --- | --- | --- | --- | --- | --- |
| COC[C@@H]1CCCN1S(=O)(=O)c1ccc2c(c1)C(=O)C(=O)N2CC[C@@H](O)C[18F] | – | – | – | – | 5.2 %ID/ml | Active | 3.6 %ID/ml | 3 %ID/ml | 12 %ID/ml | Active | Active | Active |
| COC[C@@H]1CCCN1S(=O)(=O)c1ccc2c(c1)C(=O)C(=O)N2CC[C@@H](O)CO | 128 nM | Active | 187 nM | Active | – | – | – | – | – | – | – | – |
| COC[C@@H]1CCCN1S(=O)(=O)c1ccc2c(c1)C(=O)C(=O)N2CC[C@@H](O)CF | 296 nM | Active | 25.9 nM | Active | – | – | – | – | – | – | – | – |

Further lines, results first:

| IC50 (Caspase-7) | inhibition (Caspase-1 (Homo sapiens)) | IC50 (Caspase-3) | inhibition (Caspase-6 (Homo sapiens)) | Drug uptake (Kidney) | Drug uptake (Mus musculus [1]) | Drug uptake (Heart) | Drug uptake (Lung) | Drug uptake (Liver) | Drug uptake (Blood) | Drug uptake (Intestine) | Drug uptake (Mus musculus [2]) | SMILES |
| --- | --- | --- | --- | --- | --- | --- | --- | --- | --- | --- | --- | --- |
| 71 nM | Active | 56 nM | Active | – | – | – | – | – | – | – | – | COC[C@@H]1CCCN1S(=O)(=O)c1ccc2c(c1)C(=O)C(=O)N2CC[C@@H](F)CO |
| 103 nM | Active | 106 nM | Active | – | – | – | – | – | – | – | – | COC[C@@H]1CCCN1S(=O)(=O)c1ccc2c(c1)C(=O)C(=O)N2CC[C@H](O)CO |
| 27 nM | Active | 23.3 nM | Active | – | – | – | – | – | – | – | – | COC[C@@H]1CCCN1S(=O)(=O)c1ccc2c(c1)C(=O)C(=O)N2CC[C@H](O)CF |
| 0.951 nM | Active | 11.8 nM | Active | – | – | – | – | – | – | – | – | COC[C@@H]1CCCN1S(=O)(=O)c1ccc2c(c1)C(=O)C(=O)N2CC[C@H](F)CO |
